Screens (PubChem)
Only some compounds are listed: those with a hit (about 2.1% of all), similar ones and a draw of the others.
zVAD death inh – L929 zVAD cell death inhibition; 220,000 tested, 0.38% active; viability rescue, % at 10 µM; L929 zVAD necroptosis rescue, ATP luminescence, 24 h; with zVAD 60 µM; AID 1377;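 active = activation, scaled between plate controls, above about 75%, limit read from the data; inactive = activation under that limit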
Wee1 stabilizer – blocks degradation of human Wee1 kinase | HeLa Luc-Wee1K328M stability, luciferase luminescence; 100% = proteasome inhibitor MG132 effect | reporter increase, % at 5 µM | 220,000 tested, 1.2% active | AID 1321;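 active = activation above the mean of all tested compounds plus 3 SD, set per screening run, cut at about 8.8% in these data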;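 also: cells exposed to compound for 20 h before luminescence read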
Pf gamet viab – P. falciparum stage V gametocyte viability inhibition. P. falciparum stage V gametocytes, ATP luminescence, 24 h. inhibition, % at 10.9 µM. 150,000 tested, 0.065% active. AID 743093;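 active = inhibition above the mean plus 3 SD of compounds within the control limits, set per campaign, cut at about 38% in these data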
Calpain2 inh – inhibitors of pig calpain II. purified calpain II, fluorogenic peptide substrate, 30 min. inhibition, % at 16 µM. 220,000 tested, 0.37% active;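 active = inhibition above about 50%, limit read from the data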
RBBP9 inh – blocks human serine hydrolase RBBP9 | O75884 | recombinant RBBP9, FP-Rh probe fluorescence polarization | 220,000 tested, 0.2% active | inhibition, % at 7.94 µM | AID 1515;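 active = inhibition above the campaign mean of all tested compounds plus 3 SD, cut at about 14% in these data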
Target sequence (O75884 whole entry, looked up): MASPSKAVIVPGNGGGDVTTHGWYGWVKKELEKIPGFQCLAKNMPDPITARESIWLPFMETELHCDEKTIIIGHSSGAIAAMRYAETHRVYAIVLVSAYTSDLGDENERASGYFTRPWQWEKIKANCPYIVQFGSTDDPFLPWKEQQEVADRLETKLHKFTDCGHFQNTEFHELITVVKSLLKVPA
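Measured by: FP readout at 525/598 nm; material: recombinant human RBBP9; also added: Serine-hydrolase probe FP-Rh, 375 nM pre-mixing; medium: Tris buffer pH 8.0, NaCl, Pluronic; replication: one well per compound; doses: one concentration, 7.94 µM nominal, 0.794% DMSO; timing: preincubation 30 min plus labeling 45 min at 25 °C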
TNF death inh – TNF-alpha cell death inhibition in Jurkat FADD-/- cells; Jurkat FADD-/- TNF necroptosis rescue, ATP luminescence, 24 h; 0 = TNF only, 100 = no-TNF cells; activation (protection from cell death), % at 10 µM; AID 463075; 220,000 tested, 0.068% active;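 active = activation, meaning protection from cell death, of at least 50% relative to plate controls; inactive = activation below 50%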;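 also: necroptosis triggered by 40 ng/mL TNF-alpha added together with compound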
Large screens that a line does not name were inactive.

CC1CCCN(C(=O)c2sc3cc([N+](=O)[O-])ccc3c2Cl)C1 (stereo not drawn)	Calpain2 inh 68.1
O=C(Oc1ccc(-c2cnc3ccccc3n2)cc1)c1cc([N+](=O)[O-])ccc1Cl	none
O=c1[nH]cc(O)c(=O)[nH]1	none (no result: Pf gamet viab)
O=P(CCCCCCCCCP(=O)(c1ccccc1)c1ccccc1)(c1ccccc1)c1ccccc1	Calpain2 inh 57 (no result: Pf gamet viab)
Cc1ccc(C)c2[nH]c(=O)c(CN(CCN3CCOCC3)Cc3nnnn3CC3CCCO3)cc12 (stereo not drawn)	none (no result: Pf gamet viab)
COC(=O)C(Cc1ccc(OC(=O)c2ccc(C(F)(F)F)cc2)cc1)N1Cc2ccccc2C1=O (stereo not drawn)	Calpain2 inh 71 (no result: Pf gamet viab)
CC(=NCc1cccc(Cl)c1)c1nc(-c2ccco2)oc1O	Wee1 stabilizer 9.4
CCCCC(=O)OCC(=O)c1[nH]c(C)c(C(C)=O)c1C	Calpain2 inh 89
COC(C(=O)Nc1ccc(F)c(F)c1)c1ccccc1 (stereo not drawn)	TNF death inh 98.7 (no result: Calpain2 inh)
CS(=O)(=O)N(CC(=O)NCCSCc1ccccc1)c1ccccc1Br	none (no result: zVAD death inh, Wee1 stabilizer, Calpain2 inh, RBBP9 inh, TNF death inh)
Cc1cc(C)cc(NC(=O)C/C(N)=N/O)c1	none (no result: Pf gamet viab)
CCOCCCNc1nc2ccccc2[nH]1	Wee1 stabilizer 10 (no result: Pf gamet viab)
O=[N+]([O-])c1ccc2[nH]nc(-c3ccccc3)c2c1	Wee1 stabilizer 8.9
O=C(CSc1nnc(CNc2ccc(F)cc2)o1)c1ccccc1	none
Cc1ccc(S(=O)(=O)N2CCOCC2)cc1NC(=O)CN(C)C1CCS(=O)(=O)C1 (stereo not drawn)	Wee1 stabilizer 9.0
CCOc1ccc(NS(=O)(=O)c2ccc3[nH]cc(C(=O)N(CC)CC)c(=O)c3c2)cc1	Wee1 stabilizer 17
CC(C)c1nc2c(c(=O)c3ccccc3n2C)c(=O)n1CCc1ccccc1	Wee1 stabilizer 10
COc1ccc(/C=N/OC/C(O)=C(\C#N)c2nc3ccccc3[nH]2)cc1OC	none
NC(=O)c1ccc(NC(=O)Cn2c(=O)n(-c3ccccc3)c(=O)c3oc4ccccc4c32)cc1	Wee1 stabilizer 9.9
CCN(CC)CCCNC(=O)Cn1ccc2ccccc2c1=O	none (no result: Pf gamet viab)
O=c1oc2ccccc2cc1N1CCOCC1	Wee1 stabilizer 9.3
N#CC1=C(N)OC2=C(C(=O)CCC2)C1c1cc2c(cc1Cl)OCO2 (stereo not drawn)	none (no result: zVAD death inh, Wee1 stabilizer, Calpain2 inh, RBBP9 inh, TNF death inh)
O=C(c1cc[n+]([O-])cc1)N1CCc2c([nH]c3ccccc23)C1c1ccccc1Cl (stereo not drawn)	none
CCOC(=O)C/C(N)=N/NC(=O)c1ccc(Cl)cc1Cl	Wee1 stabilizer 11
OCCC1CN(Cc2cccn2-c2cccnc2)CCN1Cc1ccccc1 (stereo not drawn)	none
O=C(CCCc1ccccc1)N1CCc2ccccc21	Wee1 stabilizer 9.8
CCCNC(=O)C(Cc1cccc(Cl)c1)NC(=O)c1ccccc1 (stereo not drawn)	none (no result: zVAD death inh, Wee1 stabilizer, Calpain2 inh, RBBP9 inh, TNF death inh)
CCOc1ccccc1-c1nc(-c2ccc(C)nc2OC)no1	Wee1 stabilizer 9.5 (no result: Pf gamet viab)
Cc1nnsc1C(=O)NNc1c(Cl)cccc1Cl	Wee1 stabilizer 9.0, TNF death inh 84
CC(=O)N(c1ccccc1)c1nnc(-c2cnc(C)cn2)s1	TNF death inh 76
CC(=O)Oc1ccc2c(=O)c(-c3nc4ccccc4s3)coc2c1	Wee1 stabilizer 9.1
N#Cc1nc(COc2cccc(Cl)c2)oc1N1CCN(c2ccccc2)CC1	none (no result: Pf gamet viab)
Cc1ccc(Cl)cc1NC(=O)N(C)CCO	none (no result: Pf gamet viab)
Cc1nnc(NC(=O)c2cc3n(n2)C(C(F)(F)F)CC(C2CC2)N3)s1 (stereo not drawn)	none (no result: Pf gamet viab)
CCCCC(=O)Nc1ccc(Br)cn1	none (no result: Pf gamet viab)
COC(=O)CSC1=C(C#N)C(c2ccc(C(C)C)cc2)CC(=O)N1 (stereo not drawn)	TNF death inh 56 (no result: Pf gamet viab)
O=C(CSCc1ccc([N+](=O)[O-])cc1)NC1CC2CCC1C2 (stereo not drawn)	TNF death inh 63.1
CCC(C)Cn1c(C(C)O)nc2ccccc21 (stereo not drawn)	none (no result: Pf gamet viab)
O=C(Cc1sc(Nc2ccccc2)nc1-c1ccccc1)NCc1ccccn1	Wee1 stabilizer 9.1
O=C(c1ccc(Br)o1)N1CCN(c2ccc(F)cc2)CC1	none (no result: Pf gamet viab)
COc1ccc(CSC2=CS(=O)(=O)c3ccccc3N2)cc1	Wee1 stabilizer 9.7
C=CCn1cc(C(C)=O)c(=O)[nH]c1=O	none
COc1ccccc1NC(=O)C(=O)/C=C(\O)c1ccccc1	none
Cc1ccnc(NC(=O)CSc2cc(=O)n(C)c3ccccc23)c1	none (no result: Pf gamet viab)
CSc1nnc(-c2ccccc2)c(-c2ccccc2)n1	Wee1 stabilizer 8.9
COC(=O)/C(=N/Nc1ccccc1C)Sc1nnc(C(O)c2ccccc2)n1-c1ccccc1 (stereo not drawn)	none
CN1CCN(c2ccc(C(=O)c3ccc(F)cc3)cc2)CC1	Wee1 stabilizer 9.0 (no result: Pf gamet viab)
CC12CC3CC(C)(C1)CC(C(=O)NC(=S)N1CCOCC1)(C3)C2	none (no result: Pf gamet viab)
COc1ccc([C@H]2CC(=O)C=C(/C=C/c3ccc(C(F)(F)F)cc3)C2)cc1	none (no result: zVAD death inh, Wee1 stabilizer, Calpain2 inh, RBBP9 inh, TNF death inh)
C[C@@H](C(=O)N1CCN(C(=O)OC(C)(C)C)CC1)n1cc(-c2cn([C@@H](C)C(=O)N3CCN(C(=O)OC(C)(C)C)CC3)nn2)nn1	none (no result: Wee1 stabilizer, Pf gamet viab, RBBP9 inh)
C=C(Cl)COc1ccc2c(CCCC)cc(=O)oc2c1	Wee1 stabilizer 9.3
O=C(O)C1C2C=CC(C2)C1C(=O)Nc1ccc(C(=O)N2CCCCC2)c(Cl)c1 (stereo not drawn)	none
O=S(=O)(c1ccc(F)cc1)N1CCCN(c2nccc(C(F)(F)F)n2)CC1	Wee1 stabilizer 9.5
COc1ccc2c(c1)c(C(=O)N/N=C/c1cn(C)c3ccccc13)c(C)n2C	Wee1 stabilizer 9.4
O=C(Nc1ccc2c(c1)OCCO2)c1ccc(Br)cc1	none (no result: zVAD death inh, Wee1 stabilizer, Calpain2 inh, RBBP9 inh, TNF death inh)
OCCNNC(=S)NC1CC2C=CC1C2 (stereo not drawn)	none
COc1ccc(Nc2c(-c3ccc(OC)cc3)nc3cnccn23)cc1	none
O=C(Cc1cn(Cc2cccc(Cl)c2)c2ccccc12)N1CCCC1	Calpain2 inh 52.2 (no result: zVAD death inh)
O=[N+]([O-])c1cccc(/C=N/Nc2ccccn2)c1	none (no result: Pf gamet viab)
CC(C)N(C(=O)NC(=O)NCC1CCCO1)S(C)(=O)=O (stereo not drawn)	Wee1 stabilizer 9.5 (no result: Pf gamet viab)
Cc1cc(C)cc(N(CCC#N)C(=O)CSC2=Nc3ccccc3C3CC=NN23)c1 (stereo not drawn)	Wee1 stabilizer 9.9
CC(=O)c1cc2c(C)cc(=O)oc2cc1O	none (no result: Pf gamet viab)
Cc1cccc(-c2c3c(nc4c2c(=O)n(C)c(=O)n4C)-c2ccccc2C3O)c1 (stereo not drawn)	none (no result: zVAD death inh, Wee1 stabilizer, Calpain2 inh, RBBP9 inh, TNF death inh)
CCCC(C(=O)NC(C)(C)C)N(CC1CCCO1)C(=O)c1snc(C(N)=O)c1N (stereo not drawn)	Wee1 stabilizer 9.4
O=C(Nc1cccc(F)c1)c1ccccc1	none (no result: Pf gamet viab)
Cc1nnc(SCc2ccccc2)[nH]c1=O	none
O=C(Nc1cc(S(=O)(=O)N2CCOCC2)ccc1N1CCOCC1)c1cccc(S(=O)(=O)N2CCCCC2)c1	none
